# Test results published in the RNAGym collection of RNA variant scans (doi:10.1101/gad.245936.114).
# This sample holds only a part of the variants without activity.
# B1: tRNA (parent)
# chain: CUCUCGGUAGCCAAGUUGGUUUAAGGCGCAAGACUUUAAUUUAUCACUACGAAAUCUUGAGAUCGGGCGUUCGACUCGCCCCCGGGAGAUUUUUUCCUCGAGCAA
# Variants of: B1
# Test: nonsense suppression (GFP-seq) (ratio to wild type); higher = more function; SUP4oc tRNA, yeast GFP reporter sort-seq
# Procedure, shortened: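 Each variant's nonsense suppression (GFPSEQ) is a cell-share-weighted bin median GFP/RFP relative to the unmutated parent tRNA. Yeast with genome-integrated tRNA variants from a ~3% random-mutation library, a galactose-driven GFP ochre reporter and RFP were grown in raffinose/galactose medium with 80 mg/L adenine, then sorted into GFP/RFP bins for Illumina sequencing. Variants needed ≥100 reads and ≥30 cells.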
row,Variant,nonsense suppression
1,CUCUCGGUAGCCAAGUUGGUAUAAGGCGCAAGACUUUAAUUUAUCACUACGAACUCUUGAAAUCGGGCGUUCGACUCGCCCCCGGGAGAUUUUUUCCUCGAGCAA [U21A A54C G61A],0.215
2,CUCUCGGUAGCCAAGUUGGGUUAAGGCGCAAGACUUUAAUUUAUCACUACGAAAUCUUCAGAUAGGGCGUUCGACUCGCCCCCGUGAGAUUUUUUCCUCGAGCAA [U20G G59C C64A G85U],≤ 0.026
3,CUCUCGGUAGCCAAGUUGGGUUAAGGCGCAAGACUUUAAUUUAUCACUACGAAACCUUGAGAUCGGGCGUUCGGCUCGCCCCCGGGAGAUUUUUUCCUCGAGCAA [U20G U55C A74G],≤ 0.026
4,CUCUCGGUAGCCAAGUUGGGUUAAGGCGCAAGACUUUAAUUUAUCACUACGAAAUCUUGAGAUCGGGCGUUCGACUCGCCCCCGUGAGAUUUUUUCCUCGAGCAA [U20G G85U],0.81
5,CUCUCGGUAGCCAAGUUGGGUUAAGGCGCAAGACUUUAAUUUAUCACUACGAAAUCUUGAGAUCGGGCGUUCGACUCGCCCCCGCGAGAUUUUUUCCUCGAGCAA [U20G G85C],0.0271
6,CUCUCGGUAGCCAAGUUGGUAUAAGGCGCAAGACUUUAAUUUAUCACUACGAAAUCUUGAGAUCGGGCGUUCGACUCCCCCCCGGGAGAUUUUUUCCUCGAGCAA [U21A G78C],0.0372
7,CUCUCGGUAGCCAAGUUGGUAUAUGGCGCAAGACUUUAAUUUAUCACUACGAAAUCUUGAGAUCGGGCGUUCGACUCGCCCCCGGGAGAUUUUUUCCUCGAGCAA [U21A A24U],0.184
8,CUCUCGGUAGCCAAGUUGGUAUACGGCGCAAGACUUUAAUUUAUCACUACGAAAUCUUGAGAUCGGGCGUUCGACUCGCCCCCGGGAGAUUUUUUCCUCGAGCAA [U21A A24C],0.753
9,CUCUCGGUAGCCAAGUUGGUAUAAGGCGCAAGACUUUAAUUUAUCACUACGAAAUCUUGGGAUCGGGCGUUCGACUCGCCCCCGGGAGAUUUUUUCCUCGAGCAA [U21A A60G],0.302
10,CUCUCGGUAGCCAAGUUGGUAUAAGGCGCAAGACUUUAAUUUAUCACUACGAAAUCUUGAUAUCGGGCGUUCGACUCGCCCCCGGGAGAUUUUUUCCUCGAGCAA [U21A G61U],0.791
11,CUCUCGGUAGCCAAGUUGGUAGAAGGCGCAAGACUUUAAUUUAUCACUACGAAAUCUUGAGAUCGGGCGUUCGACAAGCCCCCGGGAAAUUUUUUCCUCGAGCAA [U21A U22G U76A C77A G88A],≤ 0.026
12,CUCUCGGUAGCCAAGUUGGGUUAAGGCGCAAGACUUUAAUUUAUCACUACGAAAUCUUGAGAUCGGACGUUCGACUCGCCCCCGGGAGAUUUUUUCCUCGAGCAA [U20G G67A],0.0529
13,CUCUCGGUAGCCAAGUUGGGUUAAGGCGCAAGACUUUAAUUUAUCACUACGAAAUUUUGAGAUCGGGCGUUCGACUCGCCCCCGGGAGAUUUUUUCCUCGAGCAA [U20G C56U],0.148
14,CUCUCGGUAGCCAAGUUGGUAUAAGGCGCAAGACUUUAAUUUAUCACUACGAAACCGUGAGAUCGGGCGUUCGACUCGCCCCCGGGAGAUUUUUUCCUCGAGCAA [U21A U55C U57G],≤ 0.026
15,CUCUCGGUAGCCAAGUUGGUAUAAGGCGCAAGACUUUAAUUUAUCACUACGAAAUCUUGAGAUCGGGCGUUCGACUCGCCCCCGAGAGAUUUUUUCCUCGAGCAA [U21A G85A],1.06
16,CUCUCGGUAGCCAAGUUGGUAUAAGGCCCAAGACUUUAAUUUAUCACUACGAAAUCUUGAGAUCGGGCGUUCGACUCGCCCCCGGGAGAUUUUUUCCUCGAGCAA [U21A G28C],0.495
17,CUCUCGGUAGCCAAGUUGGUAAAAGGCCCAAGACUUUAAUUUAUCACUACGAAAACUUGAGAUCGGGCAUUCGACUCGCCCCCGGGAGAUUUUUUCCUCGAGCAA [U21A U22A G28C U55A G69A],≤ 0.026
18,CUCUCGGUAGCCAAGUUGGGUGAAGGCGCAAGACUUUAAUUUAUCACUACGAAAUCUUGAGAUCGGGCGUUCGACUCGCCCCCGGGAGAUUUUUUCCUCGAGCAA [U20G U22G],1.06
19,CUCUCGGUAGCCAAGUUGGGUUAAGGCGCAAGACUUUAAUUUAUCACUACGAAAUCUUGAGAACGGGCGUUCGACUCGCCCCCGGGAGAUUUUUUCCUCGAGCAA [U20G U63A],1.06
20,CUCUCGGUAGCCAAGUUGGGUUAAGGCGCAAGACUUUAAUUUAUCACUACGAAAUCUUGAGAGCGGGCGUUCGACUCGCCCCCGGGAGAUUUUUUCCUCGAGCAA [U20G U63G],0.495
21,CUCUCGGUAGCCAAGUUGGUAUAAGGCGCAGGACUUUAAUUUAUCACUACGAAAUCUUGAGAUCGGGCGUUCGACUCGCCCCCGGGAGAUUUUUUCCUCGAGCAA [U21A A31G],1.16
22,CUCUCGGUAGCCAAGUUGGGUUAAGGCGCAAGACUUUAAUUUAUCACUACGAAAUCUUGAGAUCGGGCGUGCGACUCGCCCCCGGGAGAUUUUUUCCUCGAGCAA [U20G U71G],≤ 0.026
23,CUCUCGGUAGCCAAGUUGGGUUAAGGCACAAGACUUUAAUUUAUCACUACGAAAUCUUGAGAUCGGGCGUUCGACUCGCCCUCGGGAGAUUUUUUCCUCGAGCAA [U20G G28A C82U],0.239
24,CUCUCGGUAGCCAAGUUGGUAUAAGGCGCAAGACUUUAAUUUAUCACUACGAAAUCUUGAGAUCGGGCGUUCGACUCGCCCCCGGGAGAUUUUUUCCUCGAGCAA [U21A],1.02
25,CUCUCGGUAGCCAAGUUGGUAUAAGGCGAAAGACUUUAAUUUAUCACUACGAAAUCUUGAGAUCGGGCGUUCGACUCGUCCCCGGGAGAUUUUUUCCUCGAGCAA [U21A C29A C79U],≤ 0.026
26,CUCUCGGUAGCCAAGUUGGUAUAAGGCGCAAGACUUUAAUUUAUCACUACGAAUUCUUGAGAUCGGGCGUUCGACUCGCCCCCGGGAGAUUUUUUCCUCGAGCAA [U21A A54U],0.737
27,CUCUCGGUAGCCAAGUUGGUAUAAGGCGCAAGACUUUAAUUUAUCACUACGAAAUCUUGAGAUCGGGCGUUCGACUCGCCCCGGGGAUAUUUUUUCCUCGAGCAA [U21A C83G G88U],≤ 0.026

row,Variant,nonsense suppression
1,CUCUCGGUAGCCAAGUUGGGUUAAGGCGCAAGACUUUAAUUUAUCACUACGAAAUCUUGAGAUCGGGCGUUCGACUCGGCCCCGGGGGAUUUUUUCCUCGAGCAA [U20G C79G A87G],≤ 0.026
2,CUCUCGGUAGCCAAGUUGGUAUAAGGCGCAAGACUUUAAUUUAUCACUACGAAAUCUUGAGAUCGGGCGUUCGAAUCGCCCCCGGGAGAUUUUUUCCUCGAGCAA [U21A C75A],0.947
3,CUCUCGGUAGCCAAGUUGGGUUAAGGCGCAAGACUUUAAUUUAUCACUACGAAAUCUUGACAUCGGGCGUUCGACUCGCCCCCGGGAGAUUUUUUCCUCGAGCAA [U20G G61C],0.615
4,CUCUCGGUAGCCAAGUUGGGUUAAGGCGCAAGACUUUAAUUUAUCACUACGAAAUCUUGAAAUCGGGCGUUCGACUCGCCCCCGGGAGAUUUUUUCCUCGAGCAA [U20G G61A],0.635
5,CUCUCGGUAGCCAAGUUGGGUUAAGGCGCAAGACUUUAAUUUAUCACUACGAAAUCUUGAUAUCGGGCGUUCGACUCGCCCCCGGGAGAUUUUUUCCUCGAGCAA [U20G G61U],0.874
6,CUCUCGGUAGCCAAGUUGGUAUAAGGCGCGAGACUUUAAUUUAUCACUACGAAAUCUUGAGAUCGGGCGUUCGACUCGCCCCCGGGAGAUUUUUUCCUCGAGCAA [U21A A30G],0.42
7,CUCUCGGUAGCCAAGUUGGUAUAAGGCGCAAGACUUUAAUUUAUCACUACGAAAUCUUGAGAUCGUGCGUUCGACUCGCGCCCGGGAGAUUUUUUCCUCGAGCAA [U21A G66U C80G],0.219
8,CUCUCGGUAGCCAAGUUGGUAUAAGGCGCAAGACUUUAAUUUAUCACUACGAAAUCUUGAGAUCCGGCGUACGACUCUCCCCCGGGAGAUUUUUUCCUCGAGCAA [U21A G65C U71A G78U],≤ 0.026
9,CUCUCGGUAGCCAAGUUGGGUUAAAGCGCAAGACUUUAAUUUAUCACUACGAAAUCUUGAGAUCGGGCGUUCGACUCACCCCCGGGAGAUUUUUUCCUCGAGCAA [U20G G25A G78A],≤ 0.026
10,CUCUCGGUAGCCAAGUUGGGUUAAGGCGCAAGACUUUAAUUUAUCACUACGAAAUCUUGAGAUCGGGCGUUCAACUCGCCCCCGGGAGAUUUUUUCCUCGAGCAA [U20G G73A],0.677
11,CUCUCGGUAGCCAAGUUGGGUUAAGGCGCAAGACUUUAAUUUAUCACUACGAAAUCUUGAGAUCGGGCGUUCGACUCGCUCCCGGGAGAUUUUUUCCUCGAGCAA [U20G C80U],0.202
12,CUCUCGGUAGCCAAGUUGGUAUAAGGCGCAAGACUUUAAUUUAUCACUACGAAAUCUUGAGAUCGGGCGUUCGACUCGCCCCCGGGGGAUUUUUUCCUCGAGCAA [U21A A87G],0.493
13,CUCUCGGUAGCCAAGUUGGGUUAAGGCGCAAGACUUUAAUUUAUCACUACGAAAUCUUGAGAUCGGGCGUUCGACUCGCCGCCGGGAGAUUUUUUCCUCGAGCAA [U20G C81G],≤ 0.026
14,CUCUCGGUAGCCAAGUUGGGUUAAGGCGCAAGACUUUAAUUUAUCACUACGAAAUCUUGAGAUCGGGCGUUCGACUCGCCCUCGGGAGAUUUUUUCCUCGAGCAA [U20G C82U],0.838
15,CUCUCGGUAGCCAAGUUGGUAUAAGGCGCAAGACUUUAAUUUAUCACUACGAAACCUUGAGAUCGGGCGUUCGACUCGUCCCCGGGAGAUUUUUUCCUCGAGCAA [U21A U55C C79U],≤ 0.026
16,CUCUCGGUAGCCAAGUUGGUAUAAGGCGCAAGACUUUAAUUUAUCACUACGAAUUCUUGAGAUCGGGCGUUCGACCCGCCCCCGGGAGAUUUUUUCCUCGAGCAA [U21A A54U U76C],0.751
17,CUCUCGGUAGCCAAGUUGGUAUAAGGCGCAAGACUUUAAUUUAUCACUACGAAAUCUUGAGAUCGGGCGUUCGACCCGCCCCCGGGAGAUUUUUUCCUCGAGCAA [U21A U76C],1.18
18,CUCUCGGUAGCCAAGUUGGGUUAAGGCGCAACACUUUAAUUUAUCACUACGAAAUCUUGAGUUCGGGCGUUCGACUCGCCCCCGGGAGAUUUUUUCCUCGAGCAA [U20G G32C A62U],≤ 0.026
19,CUCUCGGUAGCCAAGUUGGUAUAAGGCGCAAGACUUUAAUUUAUCACUACGAAAUCUUGAGAGCGGGCGUUCGACUCGCCCCCGGAAGAUUUUUUCCUCGAGCAA [U21A U63G G86A],≤ 0.026
20,CUCUCGGUAGCCAAGUUGGGGUAAGGCGCAAGACUUUAAUUUAUCACUACGAAAUCUUGAGAUCGGGCGUUCGACUCGCCCCCGGGAGAUUUUUUCCUCGAGCAA [U20G U21G],0.75
21,CUCUCGGUAGCCAAGUUGGGAUAAGGCGCAAGACUUUAAUUUAUCACUACGAAAUCUUGAGAUCGGGCGUUCGACUCGCCCCCGGGAGAUUUUUUCCUCGAGCAA [U20G U21A],1.18
22,CUCUCGGUAGCCAAGUUGGGCUAAGGCGCAAGACUUUAAUUUAUCACUACGAAAUCUUGAGAUCGGGCGUUCGACUCGCCCCCGGGAGAUUUUUUCCUCGAGCAA [U20G U21C],0.761
23,CUCUCGGUAGCCAAGUUGGUAUAAGGCGCAAGACUUUAAUUUAUCACUACGAAAUCUUGAGAUCGGGCGUUCGACUCGUCCCCGGGAGAUUUUUUCCUCGAGCAA [U21A C79U],0.444
24,CUCUCGGUAGCCAAGUUGGUAUAAGGCGCAAGACUUUAAUUUAUCACUACGAAAUCUUGAGAUCGGGCGUUCGACUCGGCCCCGGGAGAUUUUUUCCUCGAGCAA [U21A C79G],≤ 0.026
25,CUCUCGGUAGCCAAGUUGGGUUAAGCCGCAAGACUUUAAUUUAUCACUACGAAAUCUUGAGAUCGGGCGUUCGACUCGCCCCCGGGAGAUUUUUUCCUCGAGCAA [U20G G26C],≤ 0.026
26,CUCUCGGUAGCCAAGUUGGGUUAAGGCGCAAGACUUUAAUUUAUCACUACGAAACCUUGAGAUCGGGCGUUCGACUCGCCCCCGGGAGAUUUUUUCCUCGAGCAA [U20G U55C],0.849
27,CUCUCGGUAGCCAAGUUGGUAUAAGGCGCAAGAGUUUAAUUUAUCACUACGAAAUCUUGAGAUCGGGCGUUCGACUCGCCCUCGGGAGUUUUUUUCCUCGAGCAA [U21A C34G C82U A89U],≤ 0.026
